Measured values published in ChEMBL document CHEMBL3352788, “Characterization of selective exosite-binding inhibitors of matrix metalloproteinase 13 that prevent articular cartilage degradation in vitro” (J Med Chem, 2014).

Assays:
[1] = target: Prothrombin (Homo sapiens) (UniProt P00734); assay: Inhibition of recombinant human thrombin using PRTLT substrate at up to 5 uM after 3 hrs
In short: (§1)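 In this microfluidic protease panel, enzyme and compound were preincubated 30 min at 25 °C. The peptide substrate was added and the reaction was incubated 3 h at 25 °C, then quenched (SDS, EDTA, iodoacetate). Activity was read as % substrate converted to product. Dose–response was singlicate, 12-point 3-fold dilutions spanning 5 μM to 0.028 nM. IC50 was the concentration leaving 50% activity relative to no-compound control.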

[2] = target: Cathepsin S (Homo sapiens) (UniProt P25774); assay: Inhibition of recombinant human cathepsin S using RTLTAK substrate at up to 5 uM after 3 hrs; in short: as §1
Cytochrome P450 3A4 = Cytochrome P450 3A4 (Homo sapiens, UniProt P08684); assay: Inhibition of CYP3A4 (unknown origin) using testosterone substrate at 20 uM; format: ADME
In short: (§2)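 Human liver microsomes with probe substrate and an NADPH-regenerating system in 0.1 M potassium phosphate pH 7.4 at 37 °C, run in duplicate. Inhibitor at 0–20 μM (0–2.5 μM for one compound), eight concentrations. Reactions were stopped with acetonitrile/formic acid containing isotope-labelled internal standard, and metabolite area ratios were compared with and without inhibitor. IC50 was taken by linear interpolation between bracketing concentrations.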

[3] = target: Beta-secretase 1 (Homo sapiens) (UniProt P56817); assay: Inhibition of recombinant human BACE1 using SEVNLDAEFRKKRR substrate at up to 5 uM after 3 hrs
In short: (§3)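 Outsourced microfluidic protease panel. Compound was preincubated with each protease for 30 min at 25 °C, then peptide substrate was added for 3 h at 25 °C and quenched with SDS/EDTA/iodoacetate. Substrate-to-product conversion was measured on LabChip. Compounds were tested singly in a 12-point 3-fold dilution series, top 20 μM (5 μM for two reference compounds).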

[4] = target: Procathepsin L (Homo sapiens) (UniProt P07711); assay: Inhibition of recombinant human cathepsin L using GGALRAG substrate at up to 5 uM after 3 hrs; in short: as §1
Caspase-7 (Homo sapiens) [5] = target: T1, Caspase-7 (Homo sapiens) (UniProt P55210); assay: Inhibition of recombinant human caspase 7 using DEVDAA substrate at up to 5 uM after 3 hrs; in short: as §3
T1 sequence (whole entry): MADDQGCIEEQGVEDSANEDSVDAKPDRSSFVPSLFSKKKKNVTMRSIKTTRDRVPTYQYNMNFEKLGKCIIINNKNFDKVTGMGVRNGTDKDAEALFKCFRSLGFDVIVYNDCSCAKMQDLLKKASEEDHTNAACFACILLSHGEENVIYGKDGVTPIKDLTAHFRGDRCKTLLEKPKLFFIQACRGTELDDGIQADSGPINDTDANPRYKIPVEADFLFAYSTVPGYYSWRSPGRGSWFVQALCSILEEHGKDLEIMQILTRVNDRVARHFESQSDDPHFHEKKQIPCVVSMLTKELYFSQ

[6] = target: Cathepsin D (Homo sapiens) (UniProt P07339); assay: Inhibition of recombinant human cathepsin D using EVNLDAEFRK substrate at up to 5 uM after 3 hrs; in short: as §3
[7] = target: Coagulation factor X (Homo sapiens) (UniProt P00742); assay: Inhibition of recombinant human factor 10a using ALPRTMFIQ substrate at up to 5 uM after 3 hrs; in short: as §1
CYP3A4 = CYP3A4 (Homo sapiens, UniProt P08684); assay: Inhibition of CYP3A4 (unknown origin) using midazolam substrate at 20 uM; format: ADME; conditions: probe midazolam; in short: as §2
[8] = target: Urokinase-type plasminogen activator (Homo sapiens) (UniProt P00749); assay: Inhibition of recombinant human uPA using GRTSSVEP substrate at up to 5 uM after 3 hrs; in short: as §1
Caspase-7 (Homo sapiens) [9] = target: T1, Caspase-7 (Homo sapiens); assay: Inhibition of recombinant human caspase 7 using DEVDAA substrate at up to 20 uM after 3 hrs; in short: as §3
Caspase-1 (Homo sapiens) = target: T2, Caspase-1 (Homo sapiens) (UniProt P29466); assay: Inhibition of recombinant human caspase 1 using WEHDGPKR substrate at up to 20 uM after 3 hrs; in short: as §3
T2 sequence (whole entry): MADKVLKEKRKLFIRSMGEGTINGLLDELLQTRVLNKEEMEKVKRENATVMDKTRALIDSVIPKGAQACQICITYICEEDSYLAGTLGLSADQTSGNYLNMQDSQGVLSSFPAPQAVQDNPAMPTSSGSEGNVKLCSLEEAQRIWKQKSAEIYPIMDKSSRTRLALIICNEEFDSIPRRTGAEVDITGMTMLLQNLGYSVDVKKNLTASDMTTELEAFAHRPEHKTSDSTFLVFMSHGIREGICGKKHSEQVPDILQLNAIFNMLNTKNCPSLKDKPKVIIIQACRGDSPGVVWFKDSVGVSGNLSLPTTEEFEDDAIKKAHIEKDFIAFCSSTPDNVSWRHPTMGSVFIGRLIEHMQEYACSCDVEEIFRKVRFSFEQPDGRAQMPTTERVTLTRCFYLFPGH

[10] = target: Stromelysin-1 (Homo sapiens) (UniProt P08254); assay: Inhibition of recombinant human MMP-3 using GRIGFL substrate up to 20 uM; in short: as §3
[11] = target: Beta-secretase 1 (Homo sapiens) (UniProt P56817); assay: Inhibition of recombinant human BACE1 using SEVNLDAEFRKKRR substrate at up to 20 uM after 3 hrs; in short: as §3
[12] = target: Coagulation factor X (Homo sapiens) (UniProt P00742); assay: Inhibition of recombinant human factor 10a using ALPRTMFIQ substrate at up to 20 uM after 3 hrs
In short: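 Each protease was preincubated 30 min at 25 °C with compound in its assay buffer. Peptide substrate was then added and the reaction ran 3 h at 25 °C before quenching with SDS/EDTA/iodoacetate. Substrate-to-product conversion (%) was read by microfluidic electrophoresis. Compounds were tested in singlicate as 12-point 3-fold dilutions from 20 μM to 0.1 nM. IC50 was taken as the concentration giving 50% of no-compound control activity.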

Liver microsome = assay: Half life in rat liver microsomes by LC-MS/MS analysis; format: ADME
In short: (§4)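 Compound at 1 μM with 1 mg/mL liver microsomes in 100 mM potassium phosphate pH 7.4 at 37 °C with shaking. Reaction started with 1 mM NADPH (final). Aliquots were taken at 0, 5, 10, 20, 40 and 60 min and quenched in acetonitrile. Parallel incubations without NADPH were run.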

Liver = assay: Half life in mouse liver microsomes by LC-MS/MS analysis; format: ADME; in short: as §4

Sequence of Beta-secretase 1 (Homo sapiens) (P56817 whole entry): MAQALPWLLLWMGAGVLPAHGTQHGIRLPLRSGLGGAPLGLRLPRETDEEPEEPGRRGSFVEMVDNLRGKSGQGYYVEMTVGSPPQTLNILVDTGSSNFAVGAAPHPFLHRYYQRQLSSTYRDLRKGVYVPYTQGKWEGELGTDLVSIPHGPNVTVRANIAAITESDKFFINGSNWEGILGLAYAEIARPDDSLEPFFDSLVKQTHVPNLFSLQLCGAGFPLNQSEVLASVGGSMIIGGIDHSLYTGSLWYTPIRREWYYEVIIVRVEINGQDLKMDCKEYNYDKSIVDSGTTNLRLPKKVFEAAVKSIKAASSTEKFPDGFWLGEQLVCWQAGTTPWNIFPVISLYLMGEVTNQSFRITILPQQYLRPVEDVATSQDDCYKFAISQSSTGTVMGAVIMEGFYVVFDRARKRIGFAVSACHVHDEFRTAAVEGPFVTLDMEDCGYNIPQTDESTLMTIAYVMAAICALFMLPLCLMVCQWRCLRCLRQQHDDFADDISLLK
Sequence of Coagulation factor X (Homo sapiens) (P00742 41-179 limits assumed): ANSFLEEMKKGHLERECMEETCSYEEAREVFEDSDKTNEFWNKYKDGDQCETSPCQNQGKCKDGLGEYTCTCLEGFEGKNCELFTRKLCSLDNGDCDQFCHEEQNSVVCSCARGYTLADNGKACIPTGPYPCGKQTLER
Sequence of Coagulation factor X (Homo sapiens) (P00742 235-488 limits assumed): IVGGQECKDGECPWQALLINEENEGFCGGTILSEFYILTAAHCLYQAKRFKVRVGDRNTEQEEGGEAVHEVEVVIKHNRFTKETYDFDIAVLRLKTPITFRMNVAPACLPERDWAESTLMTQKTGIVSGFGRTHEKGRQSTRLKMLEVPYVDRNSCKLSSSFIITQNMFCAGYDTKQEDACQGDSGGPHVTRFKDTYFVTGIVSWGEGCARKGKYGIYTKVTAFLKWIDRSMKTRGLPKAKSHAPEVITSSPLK
Sequence of Stromelysin-1 (Homo sapiens) (P08254 100-477 limits assumed): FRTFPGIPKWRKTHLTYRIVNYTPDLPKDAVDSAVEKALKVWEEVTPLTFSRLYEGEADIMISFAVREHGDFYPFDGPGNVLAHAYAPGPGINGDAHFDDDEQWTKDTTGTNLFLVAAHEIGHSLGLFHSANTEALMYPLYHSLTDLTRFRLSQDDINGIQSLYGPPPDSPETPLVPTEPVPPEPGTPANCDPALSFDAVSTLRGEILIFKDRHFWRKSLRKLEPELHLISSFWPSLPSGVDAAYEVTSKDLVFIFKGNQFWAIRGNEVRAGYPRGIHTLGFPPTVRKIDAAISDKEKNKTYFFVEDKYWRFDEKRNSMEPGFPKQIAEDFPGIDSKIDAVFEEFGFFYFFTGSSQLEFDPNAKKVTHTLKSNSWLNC
Sequence of Cathepsin S (Homo sapiens) (P25774 115-331 limits assumed): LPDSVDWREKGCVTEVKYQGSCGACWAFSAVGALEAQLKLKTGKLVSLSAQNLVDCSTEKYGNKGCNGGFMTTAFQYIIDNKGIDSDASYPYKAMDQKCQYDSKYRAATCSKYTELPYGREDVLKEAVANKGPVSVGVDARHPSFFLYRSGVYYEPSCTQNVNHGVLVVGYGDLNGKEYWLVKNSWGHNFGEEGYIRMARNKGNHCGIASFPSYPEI
Sequence of Procathepsin L (Homo sapiens) (P07711 114-333 limits assumed): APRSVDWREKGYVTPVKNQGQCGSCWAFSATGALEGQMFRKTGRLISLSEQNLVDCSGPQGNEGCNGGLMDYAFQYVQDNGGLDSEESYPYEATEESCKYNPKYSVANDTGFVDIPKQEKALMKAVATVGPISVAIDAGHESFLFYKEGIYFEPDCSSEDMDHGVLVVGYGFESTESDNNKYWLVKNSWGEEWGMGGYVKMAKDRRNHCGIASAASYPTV
Sequence of Cathepsin D (Homo sapiens) (P07339 65-162 limits assumed): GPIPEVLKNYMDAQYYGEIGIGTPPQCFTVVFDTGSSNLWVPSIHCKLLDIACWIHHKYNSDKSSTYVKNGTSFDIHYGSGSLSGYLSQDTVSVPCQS
Sequence of Cathepsin D (Homo sapiens) (P07339 169-412 limits assumed): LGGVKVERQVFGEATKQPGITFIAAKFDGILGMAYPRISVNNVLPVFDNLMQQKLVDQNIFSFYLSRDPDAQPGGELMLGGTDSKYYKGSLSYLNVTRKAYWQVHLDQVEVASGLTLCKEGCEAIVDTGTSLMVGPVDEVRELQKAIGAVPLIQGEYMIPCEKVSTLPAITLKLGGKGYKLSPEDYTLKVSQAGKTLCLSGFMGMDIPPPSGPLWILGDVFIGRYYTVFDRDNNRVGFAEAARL
Sequence of Cytochrome P450 3A4 (P08684 whole entry): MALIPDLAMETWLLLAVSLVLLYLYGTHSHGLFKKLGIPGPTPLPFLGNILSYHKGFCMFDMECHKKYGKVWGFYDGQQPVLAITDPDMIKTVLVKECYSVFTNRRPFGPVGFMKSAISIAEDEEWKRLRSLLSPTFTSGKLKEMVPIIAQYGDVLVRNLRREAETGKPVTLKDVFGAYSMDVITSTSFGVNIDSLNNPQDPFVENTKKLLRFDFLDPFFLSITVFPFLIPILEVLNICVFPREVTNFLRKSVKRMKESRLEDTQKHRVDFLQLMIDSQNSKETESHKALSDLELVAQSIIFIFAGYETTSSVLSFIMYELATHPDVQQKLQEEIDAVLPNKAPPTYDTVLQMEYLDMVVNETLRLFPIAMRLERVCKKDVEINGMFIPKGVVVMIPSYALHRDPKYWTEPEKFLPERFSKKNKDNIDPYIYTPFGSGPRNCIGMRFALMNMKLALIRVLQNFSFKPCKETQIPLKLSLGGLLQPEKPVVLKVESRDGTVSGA
Sequence of CYP3A4 (P08684 whole entry): as above

Compound	inhibition [1] [%]	inhibition [2] [%]	inhibition (INH) (Cytochrome P450 3A4) [%]	inhibition [3] [%]	inhibition [4] [%]	inhibition (Caspase-7 (Homo sapiens) [5]) [%]	inhibition [6] [%]	inhibition [7] [%]	inhibition at 20 µM (CYP3A4) [%]	inhibition [8] [%]	inhibition (Caspase-7 (Homo sapiens) [9]) [%]	inhibition (Caspase-1 (Homo sapiens)) [%]	inhibition [10] [%]	inhibition [11] [%]	inhibition [12] [%]	t1/2 (Liver microsome) [min]	t1/2 (Liver) [min]
Cc1cc(CNC(=O)c2cc(C(=O)NCc3ccc(F)c(C)c3)ncn2)ccc1F	< 10	< 10	> 10	< 10	< 10	< 10	< 10	< 10	< 50	< 10	–	–	–	–	–	–	–
Cn1c(=O)n(Cc2ccc(C(=O)O)cc2)c(=O)c2cc(C#CCc3ccccc3)ccc21	< 10	< 10	–	< 10	< 10	< 10	< 10	< 10	–	< 10	–	–	–	–	–	–	–
Cc1ccc(CSc2nc(O)c3c(n2)CCC3)cc1	–	–	–	–	–	–	–	–	–	–	< 10	< 10	> 10	< 10	< 10	–	–
COC(=O)c1ccc(CSc2nc3c(c(=O)[nH]2)CCC3)cc1	–	–	< 50	–	–	–	–	–	< 50	–	< 10	< 10	> 10	< 10	< 10	1.8	2
Oc1nc(SCc2ccc(Cl)cc2)nc2c1CCC2	–	–	–	–	–	–	–	–	–	–	< 10	< 10	> 10	< 10	< 10	6.8	1.3
